Source: ChEMBL document CHEMBL1146547, “Bulbinelonesides A-E, phenylanthraquinone glycosides from the roots of Bulbinella floribunda” (J Nat Prod, 2003)
In brackets after ≈: the same amount, converted by molar mass.

Tests used:
[1] = Cytotoxicity against human HPC by MTT assay
Procedure, shortened: (§1)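 Cells were grown in DMEM with 10% heat-inactivated FBS and penicillin/streptomycin under humidified 5% CO2. HPC came from premolar pulp explants and were used at passages 5–10. Cells were trypsinized, seeded at 6 × 10^3 to 1.2 × 10^4, incubated 24 h, washed with PBS, then exposed to compound for 24 h. MTT (0.2 mg/mL, 4 h) was added, cells were lysed in DMSO, and A540 was read. LD50 was taken from the dose-response curve.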

HSC-2 = assay: Cytotoxicity against human HSC2 cells by MTT assay; type: functional, cell-based; procedure, shortened: as §1

COc1cc(O)c(-c2c(C)cc(O)c3c2C(=O)c2cccc(O)c2C3=O)c(O)c1C(C)=O [KNIPHOLONE]
IC50 [1]: > 120 µg/mL | IC50 (HSC-2): 33 µg/mL (≈ 76 µM)

CC(=O)c1c(O[C@@H]2O[C@H](CO)[C@@H](O)[C@H](O)[C@H]2O)cc(O)c(-c2c(C)cc(O)c3c2C(=O)c2cccc(O)c2C3=O)c1O [BULBINELONESIDE D]
IC50 [1]: > 120 µg/mL | IC50 (HSC-2): > 120 µg/mL

CC(=O)c1c(O)cc(O[C@@H]2OC[C@@H](O)[C@H](O)[C@H]2O)c(-c2c(C)cc(O)c3c2C(=O)c2cccc(O)c2C3=O)c1O [BULBINELONESIDE B]
IC50 [1]: > 120 µg/mL | IC50 (HSC-2): 56 µg/mL (≈ 101 µM)

COc1cc(O)c(C(C)=O)c(O)c1-c1c(C)cc(O)c2c1C(=O)c1cccc(O)c1C2=O
IC50 [1]: 57 µg/mL (≈ 131 µM) | IC50 (HSC-2): 25 µg/mL (≈ 57.6 µM)

COc1cc(O[C@@H]2O[C@H](CO)[C@@H](O)[C@H](O)[C@H]2O)c(-c2c(C)cc(O)c3c2C(=O)c2cccc(O)c2C3=O)c(O)c1C(C)=O [BULBINELONESIDE A]
IC50 [1]: > 120 µg/mL | IC50 (HSC-2): 36 µg/mL (≈ 60.3 µM)

CC(=O)c1c(O[C@@H]2OC[C@@H](O)[C@H](O)[C@H]2O)cc(O)c(-c2c(C)cc(O)c3c2C(=O)c2cccc(O)c2C3=O)c1O [BULBINELONESIDE C]
IC50 [1]: > 120 µg/mL | IC50 (HSC-2): > 120 µg/mL

COc1cc([C@@H]2c3cc4c(cc3[C@@H](O[C@@H]3O[C@@H]5CO[C@@H](C)O[C@H]5[C@H](O)[C@H]3O)[C@H]3COC(=O)[C@H]23)OCO4)cc(OC)c1O [ETOPOSIDE]
IC50 [1]: > 120 µg/mL | IC50 (HSC-2): 24 µg/mL (≈ 40.8 µM)

CC(=O)c1c(O[C@@H]2OC[C@@H](O)[C@H](O[C@@H]3O[C@H](CO)[C@@H](O)[C@H](O)[C@H]3O)[C@H]2O)cc(O)c(-c2c(C)cc(O)c3c2C(=O)c2cccc(O)c2C3=O)c1O [BULBINELONESIDE E]
IC50 [1]: > 120 µg/mL | IC50 (HSC-2): > 120 µg/mL
